Among the data in ChEMBL document CHEMBL3627611, “Carbonic anhydrase inhibitors: Design, synthesis, kinetic, docking and molecular dynamics analysis of novel glycine and phenylalanine sulfonamide derivatives” (Bioorg Med Chem, 2015) are inhibition and Ki values, retold here.

Experiment [1] has as its target T1, Carbonic anhydrase 1 (Homo sapiens, UniProt P00915). Description: Competitive inhibition of cytosolic carbonic anhydrase 1 esterase activity isolated from human erythrocytes in presence of 4-nitrophenylacetate. The gist of the method:
(§1)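 Esterase activity followed at 348 nm as 4-nitrophenylacetate (3 mM stock) converts to 4-nitrophenylate, 3 min at 25 °C, in 0.05 M Tris–SO4 pH 7.4. Blank without enzyme; uninhibited control = 100%. Several inhibitor concentrations, each in triplicate; KI from activity-versus-[inhibitor] plots via Cheng–Prusoff.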
Target sequence in this assay (P00915 2-261 limits assumed): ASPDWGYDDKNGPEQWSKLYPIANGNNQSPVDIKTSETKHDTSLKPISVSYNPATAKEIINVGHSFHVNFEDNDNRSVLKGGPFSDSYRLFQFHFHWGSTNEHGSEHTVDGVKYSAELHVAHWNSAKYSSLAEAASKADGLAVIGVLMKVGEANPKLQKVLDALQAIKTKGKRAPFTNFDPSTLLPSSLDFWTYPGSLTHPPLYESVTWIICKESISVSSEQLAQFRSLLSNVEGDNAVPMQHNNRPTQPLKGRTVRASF

Experiment [2] deals with T1, Carbonic anhydrase 1. Description: Inhibition of cytosolic carbonic anhydrase 1 esterase activity isolated from human erythrocytes using 4-nitrophenylacetate as substrate measured over 3 mins by spectrophotometric analysis. An outline of the steps:
as §1
Target sequence in this assay (P00915 whole entry): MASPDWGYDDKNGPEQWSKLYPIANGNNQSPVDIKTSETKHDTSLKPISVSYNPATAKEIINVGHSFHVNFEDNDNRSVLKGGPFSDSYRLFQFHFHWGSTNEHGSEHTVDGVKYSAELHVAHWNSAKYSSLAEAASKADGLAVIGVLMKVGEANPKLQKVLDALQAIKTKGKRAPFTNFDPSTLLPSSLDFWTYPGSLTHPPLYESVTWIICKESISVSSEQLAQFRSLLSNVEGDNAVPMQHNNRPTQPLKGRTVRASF

A further experiment concerns the target Carbonic anhydrase 2 (Homo sapiens, UniProt P00918). Description: Inhibition of cytosolic carbonic anhydrase 2 esterase activity isolated from human erythrocytes using 4-nitrophenylacetate as substrate measured over 3 mins by spectrophotometric analysis.

Calls of active or inactive are those of the source. No cut-off for these calls is given here.

The Ki is the dissociation constant of the complex between target and ligand, obtained from inhibition or displacement. A higher Ki goes with a looser hold on the target. With `Cc1ccc(S(=O)(=O)N[C@@H](Cc2ccccc2)C(=O)O)cc1`, the inhibition result at Carbonic anhydrase 1 [1] was “Active”. The figures for the Ki on Carbonic anhydrase 1 [2] and at Carbonic anhydrase 2 were 315 µM and 104 µM, respectively.

For the compound `Cc1ccc(S(=O)(=O)NCC(=O)OCc2ccccc2)cc1`, at Carbonic anhydrase 1 [1], the inhibition entry was “Active”. This compound showed a Ki at Carbonic anhydrase 1 [2] of 29.6 µM.

Take `Cc1ccc(S(=O)(=O)NCC(=O)O)cc1`: the inhibition entry on Carbonic anhydrase 1 [1] was “Active”. Also, the Ki at Carbonic anhydrase 1 [2] amounted to 120 µM; at Carbonic anhydrase 2, 144 µM.

With `COC(=O)CNS(=O)(=O)c1ccc(C)cc1`, the inhibition entry at Carbonic anhydrase 1 [1] is “Active”. The Ki on Carbonic anhydrase 1 [2] amounted to 106 µM; at Carbonic anhydrase 2 it was 56.4 µM.

Turning to `Cc1ccc(S(=O)(=O)N[C@@H](Cc2ccccc2)C(=O)OCc2ccccc2)cc1`, on Carbonic anhydrase 1 [1], the inhibition result is “Active”. For the same compound, the Ki at Carbonic anhydrase 1 [2] is 14.7 µM.

`Cc1ccc(S(=O)(=O)NCC(=O)N2CCCCC2)cc1` yielded a Ki on Carbonic anhydrase 2 of 19.3 µM.

As for `Cc1ccc(S(=O)(=O)N[C@@H](Cc2ccccc2)C(=O)N2CCCCC2)cc1`, the inhibition entry at Carbonic anhydrase 1 [1] is “Active”. The compound further had a Ki on Carbonic anhydrase 1 [2] of 100 µM.

As to `COC(=O)[C@H](Cc1ccccc1)NS(=O)(=O)c1ccc(C)cc1`, the inhibition entry at Carbonic anhydrase 1 [1] is “Active”. Also, the Ki at Carbonic anhydrase 1 [2] stood at 63.7 µM.
